The record followed here is the array DNA melting data of Ke et al. (doi:10.1101/2024.01.08.574731).

Series [1] can be described thus: melting temperature; fluorescence melt of hairpins on a sequencing array, two-state fit, raised by 9.35 °C to match UV melts. The note with it: sodium 0.088 M. An outline of the steps: (§1)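 Bootstrapped two-state fits yielded melting temperature and folding enthalpy for library hairpins. Cy3 fluorescence, with annealed Cy3 and quencher oligos, was imaged on a sequenced MiSeq flow cell in 50 mM Na-HEPES pH 8.0, 25 mM NaCl in 2.5 °C steps up to 60 °C, and normalised to pre-quench Cy3 and to control constructs. Four replicates were combined by inverse variance, and fitted temperatures were raised by 9.35 °C to match UV melts.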

Series [2] is described as follows: folding enthalpy; higher = less favourable; fluorescence melt of hairpins on a sequencing array, two-state fit. The note with it: sodium 0.088 M. An outline of the steps:
as §1

In the case of GCAATGCGAAAGCGCTGC (((..((....))..))), the Tm in series [1] was found to be 49.2 °C. For the same sequence, the folding enthalpy in series [2] was -20 kcal/mol.
Take GCCCCAGGAAACTGGAGC ((.((((....)))).)): in series [1], the Tm came to 46.7 °C. Besides, the folding enthalpy in series [2] was -25.3 kcal/mol.
With GCTGAGCGAAAGCACAGC ((((.((....)).)))), the Tm in series [1] came out at 67.8 °C. For the same sequence, the folding enthalpy in series [2] is -35.6 kcal/mol.
Take GCCCAGGGAAACTTGGGC (((((.(....).))))): the Tm in series [1] worked out at 56.5 °C. Further, the folding enthalpy in series [2] was -36.8 kcal/mol.
In the case of GTCTATGGAAACACAGAC ((((.((....)).)))), in series [1], the Tm turned out to be 31.6 °C. For the same sequence, the folding enthalpy in series [2] is -21 kcal/mol.
For GATCTATGCTAGATC ((((((...)))))), in series [1], the Tm turned out to be 40.4 °C. Moreover, the folding enthalpy in series [2] was -23.4 kcal/mol.
For GCTACCGGAAACAGTAGC (((((.(....).))))), the Tm in series [1] was 40.6 °C. Besides, the folding enthalpy in series [2] is -34.3 kcal/mol.
The matching figures for CGGGCGGAAACGCGTCCG ((((((....)))..))): 53 °C and -23.9 kcal/mol.
The matching figures for GACAGTGGAAACACTGCC (.(((((....))))).): 46 °C and -14.5 kcal/mol.
In the case of GATCACATGGTGATC ((((((...)))))), in series [1], the Tm amounted to 61.1 °C. Further, the folding enthalpy in series [2] is -37 kcal/mol.
GTAGATCGAAAGATTTAC (((.(((....))).))): the Tm in series [1] came to 39.5 °C. Also, the folding enthalpy in series [2] was -30.4 kcal/mol.
Turning to GGTAGCGGAAACGCCACC (((.(((....))).))), the Tm in series [1] amounted to 48.3 °C. In series [2], the folding enthalpy is -24.8 kcal/mol.
With GAATGCGAAAGCATCTTC ((((((....)))..))), in series [1], the Tm worked out at 53 °C. Moreover, the folding enthalpy in series [2] was -23.4 kcal/mol.
For GTGGCTCCGAAAGGACAC (((..(((....)))))) the same measures were 47.8 °C and -14.6 kcal/mol.
Turning to GGTTGGGGAAACTCGACC (((.(.(....).).))), the Tm in series [1] came to 39.5 °C. Further, in series [2], the folding enthalpy is -23.2 kcal/mol.
For GAAGGACGAAAGTCGTTC (((.(((....))).))), the Tm in series [1] worked out at 51.9 °C. For the same sequence, the folding enthalpy in series [2] was -37.1 kcal/mol.
In the case of GTAGGACGAAAGTCTAC (((.(((....)))))), in series [1], the Tm is 43 °C. In addition, the folding enthalpy in series [2] is -17.2 kcal/mol.
The matching figures for GATACGGGAAACCGTACC (.(((((....))))).): 32.1 °C and -15.7 kcal/mol.
Consider GCGACGCGAAAGCAGCGC (((..((....))..))), for which the Tm in series [1] came to 65.7 °C. Besides, the folding enthalpy in series [2] was -30.3 kcal/mol.
The matching figures for GCCATCGAAAGATGGGGC ((((((....)))..))): 54.4 °C and -12.8 kcal/mol.
As for GACAGCGAAAGCTCAGTC ((((((....)))..))), the Tm in series [1] is 38.7 °C. The folding enthalpy in series [2] is -11.5 kcal/mol.
GATCGCACACGCGATC ((((((....)))))): the Tm in series [1] was 68.2 °C. Besides, the folding enthalpy in series [2] was -38 kcal/mol.
As to GCCAACGGAAACGTTGAC (.(((((....))))).), the Tm in series [1] amounted to 46.5 °C. Further, the folding enthalpy in series [2] is -16.5 kcal/mol.
On to GAGACACGAAAGTGACTC (((.(((....))).))), for which the Tm in series [1] was found to be 55.6 °C. Also, in series [2], the folding enthalpy was -36 kcal/mol.
As for GCTGGTGAAAACCAGC ((((((....)))))), the Tm in series [1] came to 69.1 °C. The folding enthalpy in series [2] was -22.6 kcal/mol.
GAGGCCGAAAGGCGCTC ((((((....))).))): in series [1], the Tm turned out to be 57 °C. Also, in series [2], the folding enthalpy is -13.8 kcal/mol.
With GATGTAGGAAACCACATC (((((.(....).))))), the Tm in series [1] amounted to 37.6 °C. In addition, the folding enthalpy in series [2] is -34.1 kcal/mol.
On to GCGCAGCGAAAGCTTCGC (((.(((....))).))), for which, in series [1], the Tm was determined as 51.4 °C. Also, the folding enthalpy in series [2] is -36.1 kcal/mol.
For the sequence GATTGGGAAACCAATC ((((((....)))))), the Tm in series [1] is 52.3 °C. Besides, the folding enthalpy in series [2] is -35 kcal/mol.
With AACCGGAAACGGTT (((((....))))), the Tm in series [1] was found to be 50 °C. The folding enthalpy in series [2] is -19.8 kcal/mol.
For GATCCGGAGGCGGATC ((((((....)))))), in series [1], the Tm was determined as 57.8 °C. The folding enthalpy in series [2] is -33.4 kcal/mol.
Regarding CGCTACGGAAACGTGGCG (((.(((....))).))), in series [1], the Tm worked out at 59.5 °C. In addition, the folding enthalpy in series [2] is -40.1 kcal/mol.
Take GCGACGCGAAAGCGAGGC ((..(((....)))..)): the Tm in series [1] is 54.6 °C. The folding enthalpy in series [2] is -12.8 kcal/mol.
With GATCGCAGGCGCGATC ((((((....)))))), the Tm in series [1] was determined as 68.3 °C. In series [2], the folding enthalpy was -35.1 kcal/mol.
As for GTCATCGGAAACGATAAC ((.((((....)))).)), in series [1], the Tm is 32.2 °C. Further, in series [2], the folding enthalpy is -19.7 kcal/mol.
Consider GCGACCCTCGC ((((...)))), for which the Tm in series [1] stood at 49.4 °C. Also, the folding enthalpy in series [2] is -20.7 kcal/mol.
For GCACCGCGAAAGCGGAGC ((.((((....)))).)) the same measures were 69 °C and -16.4 kcal/mol.
